Screens from PubChem.
Lung fibro prol: blocks proliferation of human lung fibroblasts. viability, % at 10 µM. hit rate 1.1% among 85,000. LL 47 human lung fibroblast viability, ATP luminescence; hits give low values. AID 719;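 active = viability at or below 50% in the single dose screen; inactive = viability above 50%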;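 note: compound exposure lasted 72 h before the ATP readout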
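Test system: LL 47 human lung fibroblasts; Quantity: 1,150 cells/well; Buffer or medium: IMEM plus 15% FBS; Dosing: tenfold compound dosing solution, DMSO at 0.1%; Timing: overnight cell rest, 72 h compound treatment at 37 °C; Detection: ATP-based CellTiter-Glo luminescent readout; Read-out basis: viability percentage against median untreated-cell control; Controls: cell-only wells, no compound.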
HCT116 bCat-KO: beta-catenin-lacking colon tumor cell growth suppression | hit rate 1.5% among 140,000 | HCT116 beta-catenin knockout viability, CellTiter-Glo, 60 h; hits give low values | viability, % at 10 µM | AID 818;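 active = viability at or under a set limit, the compound median less 4 SD, cut at about 6% in these data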
HCT116 PTEN-null: suppresses growth of cells with PTEN deletion | HCT116 PTEN-null viability, CellTiter-Glo, 60 h; hits give low values | viability, % at 10 µM | hit rate 1.2% among 140,000;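 active = viability at or below a set limit, 4 SD under the median of all tested compounds, cut at about 3.7% in these data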;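 note: PTEN knockout HCT116 line with beta catenin targeted HCT116 as companion control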
H69AR inhibit: growth inhibitors of human H69AR lung tumor cells; hit rate 6% among 85,000; viability, % at 10 µM; H69AR lung tumor viability, ATP luminescence, 72 h; hits give low values;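 active = viability at or below 40%; inactive = viability above 40%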;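 note: multidrug resistant small cell line overexpressing MRP-1 efflux transporter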
HUVEC prolif 384: human endothelial cell proliferation inhibition; HUVEC proliferation, CellTiter-Glo luminescence, 72 h; hits give low values; viability, % at 10 µM (by protocol); hit rate 1.1% among 86,000; AID 648;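 active = viability at or below 30%; inactive = viability above 30%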
Hits are given with their value; - = inactive; . = no result shown. The sample as a whole holds a higher share of hits than the screen did.

SMILES | Lung fibro prol | HCT116 bCat-KO | HCT116 PTEN-null | H69AR inhibit | HUVEC prolif 384
c1ccc(-c2nc(N3CCCCCC3)nc(-n3ccnc3)n2)cc1 | - | - | - | 0.9 | -
O=S(=O)(NC1CC1)c1ccc(S(=O)(=O)N2CCCC3(CCCCC3)C2)cc1 | - | - | - | 32 | -
CCNc1ccc(C(=O)OCC(=O)c2cc(C)n(Cc3ccc4c(c3)OCO4)c2C)cc1[N+](=O)[O-] | . | - | - | . | .
O=c1oc2ccccc2c(Nc2ccc(O)cc2)c1[N+](=O)[O-] | - | - | - | - | -
COc1ccc(C2CC(=O)c3cnc(NC(=O)c4ccccc4)nc3C2)c(OC)c1 (stereo not drawn) | - | - | - | 27 | -
Cc1ccc(-c2nnc(Oc3ccc(NC(=O)c4ccccc4)cc3)c3ccccc23)cc1 | . | - | - | . | .
O=c1[nH]c(N/N=C/c2ccccc2Br)nnc1-c1ccccc1 | . | - | - | . | .
CCCCNC(=O)c1ccc2c(c1)ncn2C1CCCCC1 | . | - | - | . | .
CCCCOP(=O)(OCCCC)C1(NS(=O)(=O)c2ccccc2)C=CC(=O)c2ccccc21 (stereo not drawn) | - | - | - | 12.0 | -
Cc1noc(C)c1CSc1nc2sc(C)c(C)c2c(=O)n1-c1ccccc1 | - | - | - | - | -
Cc1ccc2cc(C#N)c(SCc3nnc(-c4ccccc4[N+](=O)[O-])o3)nc2c1 | . | 1.4 | 1.2 | . | .
Cc1cccc(-n2nnnc2SC(C)C(=O)NCCC2=CCCCC2)c1 (stereo not drawn) | - | - | - | 35.0 | -
c1ccc(-c2nc(N3CCOCC3)c3ccccc3n2)nc1 | - | - | 3.3 | 26 | -
CCN(C(=O)CN1CCN(S(=O)(=O)c2cc(Cl)ccc2Cl)CC1)c1c(N)n(Cc2ccccc2)c(=O)[nH]c1=O | . | - | - | . | .
Cc1cc(N2CCC(N(C)C3CCCC3)CC2)nc2cc(O)ccc12 | - | - | - | 1.1 | -
Cn1c(Cn2nnc(-c3ccccc3)n2)nnc1SCc1ccccc1Cl | - | - | - | - | -
CCOC(=O)c1sc(=S)n(C)c1NC(=O)c1ccccc1Cl | . | - | - | . | .
Cn1c(NCC(O)c2ccccc2)nc2c1c(=O)n(Cc1ccc(Cl)c(Cl)c1)c(=O)n2C (stereo not drawn) | - | . | . | 13 | -
Cc1cc(=O)[nH]c(SCC(=O)Nc2ccc(Br)cc2)c1C#N | - | - | - | 31 | -
N#Cc1c(NC(=O)c2ccccc2Cl)n(Cc2ccccc2)c2nc3ccccc3nc12 | . | - | - | . | .
CC(=O)N1CCN(C(=S)NC(=O)c2ccc(S(=O)(=O)N3CCOCC3)cc2)CC1 | . | - | - | . | .
COc1ccc(NC(=S)NC(NC(=O)c2cccc(Cl)c2)C(Cl)(Cl)Cl)c([N+](=O)[O-])c1 (stereo not drawn) | - | - | - | 2.9 | 12
CCCc1cc(=O)n2[nH]c(C)c(-c3ccccc3)c2n1 | - | - | - | - | -
O=S(=O)(NCc1ccco1)c1cnc(Cl)c(Br)c1 | . | - | - | . | .
CCCCCCOC(=O)Nc1ccc(S(=O)(=O)Nc2cccc([N+](=O)[O-])c2)cc1 | . | - | - | . | .
SMILES | Lung fibro prol | HCT116 bCat-KO | HCT116 PTEN-null | H69AR inhibit | HUVEC prolif 384
CCN1CCCC1CNC(=O)c1nn(-c2ccc(C)cc2)c(=O)c2c1c1ccccc1n2C (stereo not drawn) | 46 | . | . | - | 25
O=C(C1CCN(Cc2ccc(F)cc2)CC1)N(CCc1ccccc1)Cc1ccccc1 | . | - | - | . | .
CCOC(=O)c1c(C)[nH]c(C=O)c1Cc1cccc(Cl)c1 | . | - | - | . | .
COc1ccc(-c2cc(C(=O)Nc3cc(C)n(Cc4ccc(Cl)cc4)n3)no2)cc1OC | - | - | - | 14 | -
CCOC(=O)c1cc(C#N)c(SCC(=O)c2cc(C#N)c(SC)nc2C)nc1C | . | . | . | 11.6 | -
CCC(C)(C)NC(=O)/C=C/c1cnc2ccccc2n1 | . | - | - | . | .
COc1ccc2c(Cl)c(C(=O)NCCCn3ccnc3)sc2c1Cl | - | - | - | - | -
COc1ccccc1CN(Cc1cc2cc(C)ccc2[nH]c1=O)Cc1nnnn1Cc1ccco1 | - | - | - | 38 | -
CC1CC(C)CN(S(=O)(=O)c2ccc(C(=O)Nc3nnc(-c4cccs4)o3)cc2)C1 (stereo not drawn) | - | - | - | - | 4.2
C#CC(=O)N(c1cccc(OC)c1)C(C(=O)NC1CCCC1)c1cccs1 (stereo not drawn) | . | 0.5 | 1.0 | . | .
CC(=O)c1c(C)[nH]c(C(=O)CSc2nnc(-c3ccco3)n2Cc2ccccc2)c1C | - | - | - | 39 | -
O=C1CC(c2cccs2)c2cc3c(cc2N1)OCCO3 (stereo not drawn) | - | - | - | 18 | -
CC(=O)c1ccc(NC(=O)c2ccn(C(=O)OCC(C)C)n2)cc1 | . | - | - | . | .
CCOC(=O)c1ccccc1NC(=O)c1c(O)c2ccccc2n(CC)c1=O | - | - | - | 40 | -
COc1cc2cc(/C=C/C(=O)c3ccco3)c(Cl)nc2cc1OC | - | - | - | 7.9 | -
CCOc1ccc(CNC(=O)c2ccc(Sc3ccc(C)cc3)c(NC(C)=O)c2)cc1 | . | - | - | . | .
O=C(CNC(=O)c1ccco1)OCc1cccc(Cl)c1 | - | - | - | - | -
O=C(NCc1ccco1)C1CCN(C(=O)c2cc3sccc3n2Cc2ccc(Cl)cc2)CC1 | - | 5.7 | - | - | -
Cc1ccc2ccc(C(Nc3ccccn3)c3ccccc3)c(O)c2n1 (stereo not drawn) | - | - | - | 27.7 | -
Cc1ccccc1-n1nnnc1Sc1nnnn1-c1ccccc1 | 21 | 2.0 | 1.3 | 2.7 | 28
CCOc1ccc2nc(C)cc(Nc3cccc([N+](=O)[O-])c3)c2c1 | . | 1.5 | 1.5 | . | .
COc1ccc(-n2nc(C(=O)NCC(=O)NCc3ccco3)c3ccccc3c2=O)cc1 | - | - | - | - | -
CC(C)CC(=O)NC(=S)Nc1ccc(NC(=O)c2ccco2)cc1 | . | - | - | . | .
COc1cc(NC(=S)NC(=O)c2ccccc2F)ccc1NC(=O)c1ccco1 | . | - | - | . | .
O=C(NC(NC(=S)Nc1ccccc1Cl)C(Cl)(Cl)Cl)c1cccc(Cl)c1 (stereo not drawn) | . | 5.6 | 2.7 | . | .
SMILES | Lung fibro prol | HCT116 bCat-KO | HCT116 PTEN-null | H69AR inhibit | HUVEC prolif 384
CN(CCNC(=O)c1cc2c(=O)n(C)c3ccccc3c2n1C)Cc1ccccc1 | - | 2.4 | 3.3 | 37 | -
CCC(=O)N1c2ccc(S(=O)(=O)CCC(=O)N3CCn4c3nc3ccccc34)cc2CC1C (stereo not drawn) | 44 | - | - | 1.9 | -
Cc1ccc(OCCn2cc(/C(N)=N/O)c3ccccc32)cc1C | - | - | - | 35 | -
CSc1nc2c(cnn2-c2ccc(C)c(C)c2)c(=O)[nH]1 | - | - | - | 20.0 | -
O=C(CCCOc1ccccc1)NC1CCCc2ccccc21 (stereo not drawn) | . | - | - | . | .
Cc1ccc2[nH]c(=O)c(C3C(C#N)=C(N)Oc4c3ccc3cccnc43)cc2c1 (stereo not drawn) | - | - | - | 10 | 4.9
Cn1c(CCN2CCCCC2)nc2cc(NS(=O)(=O)c3ccc(F)cc3)ccc21 | - | - | - | 22 | -
CC(C)C(NC(=S)Nc1ccccc1)C(=O)O (stereo not drawn) | . | - | - | . | .
COc1cc(OC)cc(-c2nc3ccccc3c(=O)n2OC(=O)c2ccc(C)c(C)c2)c1 | . | - | - | . | .
O=C(CSc1nnc(Cc2ccccc2)n1Cc1ccco1)NC12CC3CC(CC(C3)C1)C2 | - | - | - | - | -
Cc1cc(C)c2nc(SC(C)C#N)cc(C)c2c1 (stereo not drawn) | - | - | - | 30.6 | -
COc1cccc(C(=O)CN(C(=O)c2ccc(Cl)cc2Cl)N2C(=O)c3ccccc3C2=O)c1 | . | - | - | . | .
COc1cc(CC(=O)OCC(=O)c2ccc3c(c2)OCCO3)cc(OC)c1OC | - | - | - | 33 | -
